Sampled rows, rich in hits. Any-hit rate of the full collection: about 1.8%.
STAT3 act: activators of IL-6 induced STAT3 signaling. U3A cells, IL-6 STAT3-luciferase reporter, luminescence; 100% = signal with IL-6 EC80 alone. activation (% of control), % at 5.6 µM. 190,000 compounds, 0.91% hits. AID 871;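 active = activation above the screen-wide mean of compound activation plus 3 SD, cut at about 130% in these data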;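 also: 0% = background luminescence of wells with medium and substrate only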
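system = STAT3-luciferase reporter U3A cells | reagent = IL-6 stimulus at 33 ng/mL final | timing = 1 h compound pre-exposure, 6 h IL-6 stimulation, 37 °C | measured by = luminescence | evaluation = % activation versus median of IL-6-stimulated wells | control set = IL-6-only wells as 100% reference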
PERK inh: inhibitors of human PERK kinase; Q9NZJ5; CHO PERK-DD fusion, SEAP luminescence translation reporter; inhibition, % at 5.6 µM; 220,000 compounds, 0.17% hits; AID 1416;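 active = inhibition above the mean inhibition of all tested compounds plus 3 SD, set separately per screening campaign, cut at about 2.9% in these data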;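 also: PERK kinase domain activated by AP20187 dimerizer at 100 nM; 0% = DMSO with dimerizer and 100% = rapamycin at 8.4 µM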
STAT1 blocker: inhibitors of IFN-gamma induced STAT1 signaling. inhibition, % at 5.5 µM. AID 920. 200,000 compounds, 0.35% hits. NIH 3T3 STAT1-luciferase reporter, luminescence;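 active = inhibition above a set limit, the mean inhibition across all tested compounds plus 3 SD, cut at about 34% in these data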;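 also: 0% = IFN-gamma with DMSO and 100% = IFN-gamma with 300 µM nifuroxazide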
STAT3 inh-1: inhibitors of IL-6 induced STAT3 signaling; U3A cells, IL-6 STAT3-luciferase reporter, luminescence; host cell line lacks STAT1; inhibition, % at 5.5 µM; 190,000 compounds, 0.89% hits; AID 862;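 active = inhibition above the mean inhibition across all screened compounds plus 3 SD, cut at about 44% in these data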;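 also: 0% = DMSO only wells and 100% = 100 µM nifuroxazide control wells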
STAT3 inh-2: confirmation of STAT3 signaling inhibitors. 1,200 compounds, 45% hits. AID 1265. shares compounds with STAT3 inh-1. U3A cells, IL-6 STAT3 luciferase reporter, luminescence; cell line lacks STAT1. inhibition, % at 5.7 µM;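 active = inhibition above the hit cutoff computed for the primary STAT3 screen, cut at about 44% in these data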;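 also: 0% = IL-6 plus DMSO and 100% = IL-6 plus nifuroxazide control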
NFkB inh STAT3ct: counter-screen for STAT3 inhibitors: NF-kappaB inhibition. shares compounds with STAT3 inh-1. HEK293T NF-kB luciferase reporter, TNF-alpha induced. inhibition, % at 5.7 µM. 1,200 compounds, 36% hits;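 active = inhibition above the mean of solvent-only control wells plus 3 SD, cutoff set per campaign, cut at about 13% in these data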;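 also: 0% = TNF-alpha with DMSO and 100% = TNF-alpha with MG high control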
STAT1 inh STAT3c: inhibits STAT1, counter-screen to STAT3 inhibitors | 1,200 compounds, 27% hits | inhibition, % at 5.7 µM | shares compounds with STAT3 inh-1 | AID 1317 | NIH 3T3 STAT1-luciferase reporter, IFN-gamma induced, luminescence;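 active = inhibition above the mean plus 3 SD of solvent-only control wells, limit set per screening run, cut at about 16% in these data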;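 also: 0% = DMSO with IFN-gamma and 100% = nifuroxazide control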
Starred values were filed as active, the others as inactive; nt = no result given.

SMILES	STAT3 act	PERK inh	STAT1 blocker	STAT3 inh-1	STAT3 inh-2	NFkB inh STAT3ct	STAT1 inh STAT3c
O=C(COC(=O)c1ccc(S(=O)(=O)NCc2ccco2)cc1)Nc1ccc(Cl)cn1	106	0	-6	1	nt	nt	nt
COc1ccc(NC(=O)CSc2ccccn2)cc1OC	104	0	4	0	nt	nt	nt
O=C(COC(=O)CCC(=O)c1ccc(F)cc1)Nc1cccc(S(=O)(=O)N2CCOCC2)c1	103	0	-2	-1	nt	nt	nt
CC(=O)N1CCN(Cc2nc3cc(NC(=O)Nc4ccccc4)ccc3n2C)CC1	93	1	-6	14	nt	nt	nt
CC(=O)NCCc1nc2ccccc2n1Cc1cccc(C)c1	nt	0	nt	nt	nt	nt	nt
Brc1ccccc1-c1nnc(CSc2nnc3sc4ccccc4n23)o1	106	0	-8	0	nt	nt	nt
C/C(=N\NC(=O)c1ccccn1)c1ccc(Cl)cc1	nt	-1	nt	nt	nt	nt	nt
CC1CCCCN1C(=S)NCCc1ccccc1 (stereo not given)	101	0	-12	-3	nt	nt	nt
Cc1ccc2nc(-c3ccc(NC(=O)CCS(=O)(=O)c4ccccc4)cc3)sc2c1	39	0	9	72*	48*	22*	-28
N/C(=N\OC(=O)Cc1ccc(-c2ccccc2)cc1)c1ccccn1	100	0	-1	3	nt	nt	nt
Cc1cc(C)c(NC(=S)N(CCc2ccncc2)C(C)C)c(C)c1	103	1	2	-1	nt	nt	nt
O=C(Nc1cnn(Cc2ccc(Cl)c(Cl)c2)c1)C12CC3CC(CC(C3)C1)C2	104	0	2	-5	nt	nt	nt
c1ccc(-c2nnc(NC3=NCCC3)o2)cc1	67	0	-22	44*	4	-27	-60
CC(Sc1ncnc2ccccc12)C(=O)Nc1ccc2c(c1)OCCO2 (stereo not given)	103	0	11	-5	nt	nt	nt
O=S(=O)(c1cccs1)N1CCN(CC(O)COc2cc(Cl)ccc2Cl)CC1 (stereo not given)	57	0	21	54*	35	15*	17*
O=C(N/N=C/c1ccc2cccnc2c1)c1ccco1	58	2	0	55*	20	-18	-63
CC(C)(C)/C(O)=C/c1nc2ccccc2[nH]c1=O	101	1	3	2	nt	nt	nt
CC(C)(C)c1ccc(-c2noc(CCC(=O)N3CCOCC3)n2)cc1	61	0	12	51*	21	6	-10
O=c1oc2ccccc2c(N2CCOCC2)c1[N+](=O)[O-]	103	1	-8	2	nt	nt	nt
COC(=O)CSc1ncnc2c1sc1nc3c(cc12)COC(C)(C)C3	66	1	23	44*	44*	18*	28*
O=c1ccc(Cl)n[nH]1	nt	0	nt	nt	nt	nt	nt
O=C(Nc1ccc(N2CCCC2)cc1)c1cccc(F)c1	63	2	-23	48*	-3	-24	-140
CCCNC(=O)c1cc2c3ccccc3n(C)c2s1	122	0	2	-20	nt	nt	nt
CC(=O)c1ccc(N=Nc2ccc(C)cc2)cc1	33	0	31	82*	44*	-10	-96
CC1CC1C(=O)OCC(=O)NC(=O)NC12CC3CC(CC(C3)C1)C2 (stereo not given)	113	0	-29	-10	nt	nt	nt
SMILES	STAT3 act	PERK inh	STAT1 blocker	STAT3 inh-1	STAT3 inh-2	NFkB inh STAT3ct	STAT1 inh STAT3c
Cc1ccc(-n2c(C)nc3c(cnn3-c3ccc(F)cc3)c2=O)cc1	61	0	3	53*	38	4	7
Cc1ccc(-c2cn(-c3ccccc3)c3[n+]2CCCS3)cc1	51	0	28	57*	50*	-1	28*
Nc1nc(Br)c2c(F)cccc2c1-c1ccccc1	66	0	-3	46*	22	-3	0
CCN(Cc1ccccc1)c1ccc(/C=C(\C#N)c2ccccn2)cc1	113	0	-74	-21	nt	nt	nt
Nc1nn(-c2cccc(F)n2)cc1-c1ccc(Cl)cc1	53	1	19	58*	14	-25	-138
Cc1ccc(C(=O)Nc2cccc(C(=O)O)c2)cc1S(=O)(=O)N1CCCCC1	58	1	22	55*	13	14*	18*
O=C(CN1C(=O)C(c2ccc(F)cc2)=NC12CCCC2)Nc1ccc(F)cc1	54	-1	23	58*	54*	14*	22*
Cc1ccccc1-c1nnc(NC(=O)CSc2nc3ccccc3s2)s1	106	0	-3	-7	nt	nt	nt
Cc1ccc(-n2cc(C(=O)c3ccccc3O)cn2)cc1	38	1	12	79*	34	37*	-97
O=C(Nc1ccn(Cc2ccccc2F)n1)c1ccc(COc2ccc(Br)cc2)cc1	66	0	-3	47*	52*	8	-20
COc1cc(C(=O)NCC(=O)OC(C)C(=O)Nc2ncc(Cl)cc2Cl)cc(OC)c1OC (stereo not given)	100	0	-11	1	nt	nt	nt
O=C(Nc1ccc(N2CCCCC2)cc1)c1ccccc1	49	0	5	66*	19	-17	-87
O=C(COc1cccnc1[N+](=O)[O-])NCCc1ccc(F)cc1	98	2	2	7	nt	nt	nt
O=C(NCCN1CCOCC1)c1ccncc1	107	2	-7	-4	nt	nt	nt
Cc1c(C(=O)Nc2ccc(S(=O)(=O)NCC3CCCO3)cc2)cccc1[N+](=O)[O-] (stereo not given)	88	-1	14	19	nt	nt	nt
CC1CCC2C(=O)N(c3ccc(Cc4ccncc4)cc3)C(=O)C2C1 (stereo not given)	38	1	32	74*	70*	23*	21*
COc1ccc(C(=O)Nc2cccc(C)c2)cc1	63	1	-41	44*	2	-37	-74
CCOC(=O)C(C)Oc1ccc(OCc2ccccc2)cc1 (stereo not given)	98	0	7	6	nt	nt	nt
Cc1ccc(-c2nc3n(n2)Cc2ccccc2-3)cc1	63	1	24	49*	-1	18*	-37
CN(C)c1ccc(N/C=C/C(=O)c2ccco2)cc1	53	0	31	60*	25	25*	-22
COc1ccc(NC(=O)C(C)N2c3cccc4cccc(c34)S2(=O)=O)cc1OC (stereo not given)	64	-1	28	46*	36	4	22*
CS(=O)(=O)N1CCc2cc(-c3csc(NC(=O)Cc4cccs4)n3)ccc21	36	0	4	82*	72*	19*	8
COc1cccc(CN(C)C(=O)c2cc(COc3ccc4ncccc4c3)on2)c1	38	0	35*	74*	64*	18*	19*
N/C(=N\OC(=O)c1cccc(Cl)c1)c1ccccn1	39	1	25	74*	-5	-29	-87

Screening results: PubChem BioAssay, The Scripps Research Institute Molecular Screening Center
